Experimental data reported in publication PMC3428850 (Molecular cancer therapeutics, 2012).
Blank lines part the entries; values can stand above or below the compound they belong to.

Experiments:
SW620 xenografts = assay: anti-tumour efficacy study, SW620 xenografts; type: in vivo, mice
Outline: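 Female athymic CD1-nu/nu mice with s.c. SW620, n = 5/group, treated once tumours were palpable (~5 × 5 mm, day 8-10). Controls: saline i.p. daily. Test compound 10 mg/kg i.p. for 5 days. Etoposide phosphate 11.35 mg/kg i.p. (10 mg/kg etoposide) daily × 5. Combination: test compound i.p. once or twice daily × 5, first dose just before etoposide. Caliper volume a²×b/2; median RTV (day 0 = 1); time to RTV4.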

MCF7 xenografts = assay: anti-tumour efficacy study, MCF7 xenografts; type: in vivo; conditions: MCF7 tumour-bearing mice
T47D cells = assay: clonogenic survival assay; type: cell-based, human
Outline: (§1)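 Cells in RPMI 1640/10% FBS were exposed in 6-well plates for 16 h to etoposide or doxorubicin with or without test compound (1 μM), or to test compound alone. Cells then harvested and reseeded in drug-free medium. Colonies stained with crystal violet after 10-14 days and counted automatically. Fold enhancement = survival with cytotoxic alone / survival with cytotoxic + 1 μM test compound. Means ± SD, n = 3.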

MDA-MB-231 cells = assay: clonogenic survival assay; type: cell-based, human
Outline: as §1

M059J cells = assay: clonogenic survival assay, DNA-PKcs-deficient cells; type: cell-based, human; conditions: clonogenic survival
Outline: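 Human glioblastoma M059J cells (DNA-PKcs-deficient) and M059-Fus-1 cells (chromosome 8 transfected; G-418 200 μg/ml) in DMEM/10% FBS. Etoposide or doxorubicin alone or with 1 μM test compound, or test compound alone, for 16 h. Reseeded drug-free. Crystal violet colony counts after 10-14 days. Fold enhancement as survival ratio. Means ± SD, n = 3.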

MCF7 cells = assay: clonogenic survival assay; type: cell-based, human
Outline: as §1

SW620 cells = assay: clonogenic survival assay; type: cell-based, human
LoVo cells = assay: clonogenic survival assay; type: cell-based, human
Outline: as §1

PI-3K = assay: PI-3K-dependent AKT phosphorylation; type: cell-based, human; conditions: read-out: IC50 PI-3K-mediated AKT phosphorylation; MCF7 cells, IGF-1 stimulated
Outline: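 MCF7 cells in RPMI 1640/10% FBS. Exposed to a concentration range of test compound for 1 h, then 50 ng/ml IGF-1 for 30 min. Western blot of AKT Ser473 relative to total AKT. Rise above unstimulated baseline in treated cells expressed as % of the rise in control cells. Mean of three independent experiments fitted to a sigmoidal dose-response curve for IC50.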

V3 cells = assay: clonogenic survival assay, DNA-PKcs-deficient cells; type: cell-based, Chinese hamster; conditions: clonogenic survival
Outline: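 Chinese hamster ovary V3 cells (DNA-PKcs-deficient) and V3-YAC cells (human DNA-PKcs on YAC; kept under G-418 500 μg/ml) in RPMI 1640/10% FBS. Etoposide alone or with 1 μM test compound, or test compound alone, for 16 h. Reseeded drug-free. Crystal violet colony counts after 10-14 days. Fold enhancement as survival ratio. Means ± SD of 3 independent experiments.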

[1] = 100 nM doxorubicin with or without 1 μM KU-0060648, 16 hr
[2] = 1 μM etoposide with or without 1 μM KU-0060648, 16 hr

Structure (SMILES): COc1cc([C@@H]2c3cc4c(cc3[C@@H](O[C@@H]3O[C@@H]5CO[C@@H](C)O[C@H]5[C@H](O)[C@H]3O)[C@H]3COC(=O)[C@H]23)OCO4)cc(OC)c1OP(=O)(O)O [etoposide phosphate, reference compound]
maximum body weight loss (SW620 xenografts; SW620 tumour-bearing mice): no body weight loss
time to RTV4 (median) (SW620 xenografts; SW620 xenografts, single agent or combination with once daily KU-0060648): 6.5 days
maximum body weight loss (MCF7 xenografts): 3%

Structure (SMILES): COc1cccc2c1C(=O)c1c(O)c3c(c(O)c1C2=O)C[C@@](O)(C(=O)CO)C[C@@H]3O[C@H]1C[C@H](N)[C@H](O)[C@H](C)O1 [doxorubicin, reference compound]
survival (clonogenic) (T47D cells; [1]): 9.0±3.2
survival (clonogenic) (MDA-MB-231 cells; MDA-MB-231, 100 nM doxorubicin with or without 1 μM KU-0060648, 16 hr): 1.8±0.6
fold more sensitive, DNA-PKcs-deficient M059J versus M059-Fus-1 cells (M059J cells): approximately 23 fold
survival (clonogenic) (MCF7 cells; MCF7, 100 nM doxorubicin with or without 1 μM KU-0060648, 16 hr): 42.3±13
survival (clonogenic) (SW620 cells; SW620, 100 nM doxorubicin with or without 1 μM KU-0060648, 16 hr): 0.06±0.06
survival (clonogenic) (LoVo cells; [1]): 1.4±0.9

IC50 (PI-3K): 3.9 ± 3.5 µM
Structure (SMILES): O=c1cc(N2CCOCC2)oc2c(-c3cccc4c3sc3ccccc34)cccc12 [NU7441, reference compound]

Structure (SMILES): COc1cc([C@@H]2c3cc4c(cc3[C@@H](O[C@@H]3O[C@@H]5CO[C@@H](C)O[C@H]5[C@H](O)[C@H]3O)[C@H]3COC(=O)[C@H]23)OCO4)cc(OC)c1O [etoposide, reference compound]
fold more sensitive, DNA-PKcs-deficient V3 versus V3-YAC cells (V3 cells): approximately 3 fold
survival (clonogenic) (T47D cells; [2]): 24±4
survival (clonogenic) (MDA-MB-231 cells; MDA-MB-231, 1 μM etoposide with or without 1 μM KU-0060648, 16 hr): 16±10
fold more sensitive, DNA-PKcs-deficient M059J versus M059-Fus-1 cells (M059J cells): approximately 2.5 fold
survival (clonogenic) (MCF7 cells; MCF7, 1 μM etoposide with or without 1 μM KU-0060648, 16 hr): 23±9
survival (clonogenic) (SW620 cells; SW620, 1 μM etoposide with or without 1 μM KU-0060648, 16 hr): 4.7±2.0
survival (clonogenic) (LoVo cells; [2]): 3.5±0.5
